# A selection: hits, their analogues and other compounds. The true share with any hit is near 1.3%.
# CHT allo act: CHT positive allosteric modulators, primary screen, cell-based, membrane potential dye, choline EC20; CHT-expressing cells; active compounds read high; LV-AA mutant CHT in HEK293 cells; B-score at 10 µM; actives 0.49% (n = 310,000); AID 488977, 2010;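 active means initial fluorescence not abnormally high and integrated response B-score, plate-corrected, over 3 SD above library mean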
# CHT block: inhibitors of human choline transporter CHT | actives 0.86% (n = 310,000) | CHT-expressing cells, membrane potential dye, choline response; active compounds read low | B-score at 10 µM | High affinity choline transporter 1 (Homo sapiens), Q9GZV3;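 active means B-score over 3 SD under the library average, and starting fluorescence ratio not unusually high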;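 further: choline stimulus applied at its EC90 after an EC20 pre-addition; B-score computed on integrated fluorescence ratio after choline addition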
# proCasp3 act: activators of human procaspase-3 D3A mutant, primary screen, biochemical, absorbance, PC-3 D3A mutant, single concentration; activation, % at 8.5 µM; AID 463141, 2010; recombinant procaspase-3 D3A, Ac-DEVD-pNA absorbance 405 nm; actives 0.11% (n = 330,000);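 active means activation above the mean of all tested compounds plus 3 SD, cut at about 21% in these data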;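 further: 0% = DMSO alone and 100% = DMSO wells spiked with extra 5 µM PC-3 D3A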
# Target sequence (P42574 whole entry D9A/D28A/D175A): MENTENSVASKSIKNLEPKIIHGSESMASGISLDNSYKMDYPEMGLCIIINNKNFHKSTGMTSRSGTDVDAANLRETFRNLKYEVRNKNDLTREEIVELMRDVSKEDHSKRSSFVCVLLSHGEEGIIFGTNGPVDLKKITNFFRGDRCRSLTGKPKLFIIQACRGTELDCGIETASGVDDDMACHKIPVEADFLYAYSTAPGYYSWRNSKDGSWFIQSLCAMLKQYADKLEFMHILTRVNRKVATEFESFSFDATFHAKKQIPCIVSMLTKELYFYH
#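 Test system: Procaspase-3 D3A mutant, all three cleavage aspartates alanine | Dosing: Single dose, 8.5 µM nominal compound, 0.8% DMSO | Schedule: 1 h preincubation, 2 h reaction | Technique: 405 nm absorbance of p-nitroaniline, reads at 0 and 120 min | Repeats: One well per compound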
# procasp7 counter: procaspase-7 activators, primary screen, counter-screen for procaspase-3 activator project, biochemical, absorbance, HTS, human | Caspase-7 (Homo sapiens), P55210 | recombinant procaspase-7, Ac-DEVD-pNA absorbance 405 nm; D23A/D198A/D206A triple mutant, cannot self-cleave; scale: DMSO 0, 5 µM enzyme 100 | activation, % at 8.5 µM | actives 0.093% (n = 330,000);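 active means percent activation above the screen-wide mean plus 3 SD, cut at about 25% in these data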
# Target sequence (P55210 whole entry D23A/D198A/D206A): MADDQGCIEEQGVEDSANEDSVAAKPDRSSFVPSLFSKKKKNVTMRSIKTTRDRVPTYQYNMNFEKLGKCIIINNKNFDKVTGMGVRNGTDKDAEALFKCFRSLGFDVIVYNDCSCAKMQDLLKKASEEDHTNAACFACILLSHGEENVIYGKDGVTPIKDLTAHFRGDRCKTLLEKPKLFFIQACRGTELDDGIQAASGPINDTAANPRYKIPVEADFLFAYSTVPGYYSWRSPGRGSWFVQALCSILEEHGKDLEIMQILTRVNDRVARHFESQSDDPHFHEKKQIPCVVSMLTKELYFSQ
#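 buffer or medium = Zinc-free HEPES/NaCl buffer, pH 7.4 | material = Procaspase-7 triple mutant (PC-7 D3A) | input = 2 µM procaspase-7 mutant as dispensed | signal = Epi-absorbance of released pNA at 405 nm, two timepoints | timing = 1 h preincubation, 2 h reaction | replicates = singlicate compound testing | evaluation = % activation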
# procasp7 triplic: procaspase-7 activators, counter-screen for procaspase-3 activator project, biochemical, absorbance, triplicate, human. recombinant procaspase-7, Ac-DEVD-pNA absorbance; asp23/198/206-to-Ala mutant, cannot self-cleave. AID 488941, 2010. shares compounds with proCasp3 act. 210 tested, under 10 active. activation, % at 8.5 µM;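 active means mean activation above a set limit taken from an earlier procaspase-7 screen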;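 further: 0% = DMSO wells and 100% = DMSO plus 5 µM procaspase-7 enzyme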
# procasp3 conf: activators of human procaspase-3 D3A mutant, confirmation, biochemical, absorbance, PC-3 D3A mutant, triplicate; shares compounds with proCasp3 act; recombinant PC-3 D3A, Ac-DEVD-pNA absorbance 405 nm; 100% is higher-enzyme control; activation, % at 8.5 µM; actives 10% (n = 210); AID 488954, 2010;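 active means mean activation above a set limit carried over from the earlier primary screen, cut at about 22% in these data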
# An asterisk follows results filed as active; i = inactive; x = not tested or not shown.
SMILES,CHT allo act,CHT block,proCasp3 act,procasp7 counter,procasp7 triplic,procasp3 conf
CCc1ccc(N2CCN(C(=O)N3CCOCC3)CC2)cc1,i,i,24*,11,3,5
Cc1csc(NC(=O)C(NC(=O)c2ccccc2F)C(C)C)n1 (stereo unspecified),i,i,7,1,x,x
COC(=O)c1ccccc1NCc1cc(=O)oc2cc(O)c(O)cc12,i,i,53*,18,10,53*
CCCCN(C(=O)CSCC(=O)Nc1cccc(C)c1)c1c(N)n(Cc2ccccc2)c(=O)[nH]c1=O,i,i,24*,2,1,3
CCCCNC(=O)Nc1c(C(=O)OCC)[nH]c2ccccc12,i,i,5,-4,x,x
COc1ccc(C2=NC(=O)/C(=C\c3cc(OC)c(OC)c(OC)c3)O2)cc1,i,i,26*,23,27*,33*
Cc1cccc(N2CN(S(=O)(=O)c3cccc([N+](=O)[O-])c3)c3nc4ccccc4nc32)c1,x,x,9,5,x,x
CCOc1ccc(Nc2ccnc3cc(Cl)ccc23)cc1,i,i,9,5,x,x
COc1ccc(CCNC(=O)CCC(=O)N2CC(C)Oc3ccccc32)cc1OC (stereo unspecified),i,i,6,2,x,x
Cc1ccc(-c2cc(C(=O)OCC(=O)NC3CC3)c3ccccc3n2)cc1,x,x,-1,-3,x,x
COc1ccc(OC)c(NC(=O)CN2C(=O)C(C)N(c3ccc(C)cc3)C2=O)c1 (stereo unspecified),x,x,-3,4,x,x
CCCc1cc(=O)oc2cc(OC(=O)CN3C(=O)NC4(CCCC4)C3=O)ccc12,i,i,26*,15,-22,-13
CC(C)=CCc1cc(-c2oc3cc(O)cc(O)c3c(=O)c2O)ccc1O,i,i,22*,12,3,1
O=C(NN1C(=O)C2C3C=CC(C3)C2C1=O)c1cccc(Cl)c1 (stereo unspecified),i,i,24*,-8,4,3
O=C(CCN1CCc2ccccc2C(c2ccccc2)C1)c1ccc2c(c1)OCCO2 (stereo unspecified),i,-8.9*,-16,-23,x,x
O=C(Cc1c(O)c2ccccc2[nH]c1=O)NC1CCCCCCC1,i,i,22*,-7,0,7
O=C(c1cn(Cc2ccccc2)nc1-c1ccccc1)N1CCN(c2ccccn2)CC1,x,x,-3,4,x,x
O=C(N/N=C/c1ccc(-c2ccccc2Cl)o1)c1ccccc1,i,i,25*,-24,-7,-5
CC(NC(=O)/C=C/c1ccco1)c1nc2ccccc2n1Cc1cccc(Cl)c1 (stereo unspecified),i,i,2,-3,x,x
CC(C)S(=O)(=O)C1=NSC2=NC(=O)/C(=C\c3ccc(OC(=O)c4ccco4)cc3)C(=N)N21,i,-8.2*,3,9,x,x
CCOC(=O)N1CCN(C(=O)c2oc3ccc(S(=O)(=O)N4CCOCC4)cc3c2C)CC1,i,i,3,-4,x,x
COc1ccc(C(CC(=O)Nc2cc([N+](=O)[O-])ccc2OC)c2ccccc2)cc1 (stereo unspecified),i,i,2,1,x,x
Cc1noc(NC(=O)c2ccccc2)c1C#N,i,i,-4,1,x,x
COc1ccc(C2CC(c3ccccc3C(F)(F)F)=NN2c2ccc(S(N)(=O)=O)cc2)cc1 (stereo unspecified),x,x,35*,24,-20,-14
CN(C(=O)Cn1c(=O)oc2ccccc21)C1CCCCC1,x,x,-1,-5,x,x
SMILES,CHT allo act,CHT block,proCasp3 act,procasp7 counter,procasp7 triplic,procasp3 conf
CC(=O)N1CCN(Cc2nc3ccc(Cl)cc3n2CCO)CC1,i,i,5,6,x,x
Clc1cccc(-c2csc(Nc3cccnc3)n2)c1,i,i,-3,6,x,x
O=c1[nH]c(N/N=C\c2ccc(F)cc2)nc2ccccc12,i,i,30*,22,1,-1
Cc1ccnc(NS(=O)(=O)c2ccc(NC(=O)CC(C)c3ccccc3)cc2)n1 (stereo unspecified),i,i,2,8,x,x
CCCn1c(=S)[nH]c2sc3c(c2c1=O)CCCC3,i,i,-10,-12,x,x
Brc1ccc(-c2nn3c(-c4ccco4)nnc3s2)o1,i,i,23*,-4,-17,-12
Cc1c(C)n2c(SCC(=O)N3CCCCCC3)nnc2[nH]c1=O,i,i,23*,9,1,3
Cc1nc(SCC(=O)Nc2nc3ccccc3s2)c(C#N)c(C)c1C,i,i,29*,-3,-14,-7
CCc1ccccc1NC(=O)CCc1c(C)nn(-c2ccc(N3CCOCC3)nn2)c1C,i,i,5,12,x,x
C=C1C(=O)O[C@H]2C[C@]3(C)C([C@@H](OC(=O)/C(C)=C/C)[C@H]12)[C@](C)(O)CC[C@H]3O (stereo partly specified),i,i,-5,7,x,x
COc1cn(-c2ccccc2)nc1C(=O)OCC(=O)Nc1ccc(C)c(C)c1,x,x,-2,-7,x,x
CCOC(=O)c1sc2nc3c(SCCC#N)cc(C(=O)c4cc(F)ccc4O)cn3c(=O)c2c1C,i,i,0,3,x,x
CC(C)Oc1cccc(-c2cc(C(=O)NC(=S)N(C)c3ccccc3C(=O)O)c3ccccc3n2)c1,i,i,-10,-21,x,x
CCCc1[nH]nc2c1C(c1cccc(OC(=O)c3ccco3)c1)C(C#N)=C(N)O2 (stereo unspecified),i,i,21*,9,0,4
CCc1cc2c(CN(C)Cc3ccccc3F)cc(=O)oc2cc1O,i,i,46*,21,-22,-16
CC1(C2CC2)NC(=O)N(CC(=O)NCc2ccc(Cl)cc2Cl)C1=O (stereo unspecified),x,x,5,-10,x,x
O=c1cc(-c2ccccc2Cl)oc2c(NS(=O)(=O)c3cc(Cl)cc(Cl)c3O)ccc(O)c12,i,-9.8*,5,-17,x,x
N#Cc1c(-c2ccccc2Cl)c2c([nH]c1=O)-c1ccccc1OC2,i,i,26*,4,-21,-14
N#Cc1c(NC(=S)NC(=O)c2ccccc2)sc2c1CCN(CCc1ccccc1)C2,i,i,-25,-32,x,x
Cc1ccc(N2CCN(CC(O)COc3ccccc3)CC2)cc1 (stereo unspecified),i,i,28*,6,3,2
Cc1cc(C)c(C#N)c(SCC(=O)Nc2nnc(-c3ccccc3)s2)n1,i,i,27*,22,2,1
CCC(C)(C)NC(=O)C(c1ccc(C)o1)N(Cc1cccs1)C(=O)Cn1nnc2ccccc21 (stereo unspecified),i,i,4,5,x,x

# Screening data deposited in PubChem by several laboratories.
